Consider two molecules from article PMC9399017 (European Journal of Drug Metabolism and Pharmacokinetics, 2022).

In data set [1] the test system is major CYP isoenzymes, including CYP3A4. The settings on record: in vitro; cited from earlier work.
The subject of a further data set is CYP3A. Particulars: humans; cited from earlier work.
A short description of data set [2]: Population pharmacokinetic. Format: in vivo, human (patients with advanced cancers). The settings on record: for Duration of constant (zero-order) release into depot, D1, capsule, Estimate (% RSE): hard gelatin capsule. In outline: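 Patients took immediate-release capsules or film-coated tablets orally. Sampling was intensive in cycle 1 and sparse for up to 5 cycles. Lithium-heparin blood was processed to plasma within about 30 min, protein-precipitated, and measured by validated LC-MS/MS (2.00‒500 ng/mL; LLOQ 2.00 ng/mL). FOCE-I mixed-effects fits tested 1–3-compartment models with fixed allometric weight exponents and per-cycle interoccasion variability. Percentiles came from bootstrap.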

The mark [3] stands for this setting: between-subject variability, NONMEM estimate.
[4] abbreviates: between-subject variability, bootstrap.
The mark [5] stands for this setting: final PopPK model, NONMEM estimate.

Where “and” joins values, the source holds several entries; their conditions need not be identical. Equal entries are not always repeated.

Usually half-life stands for the time in which the quantity being followed falls by half.

For `C[C@]12CC[C@@H]3c4ccc(O)cc4C[C@@H](CCCCCCCCC[S+]([O-])CCCC(F)(F)C(F)(F)F)[C@H]3[C@@H]1CC[C@@H]2O` (stereo partly drawn) [Fulvestrant, fulvestrant], in data set [1], the “Inhibition of major CYP isoenzymes” value is “did not significantly inhibit”. Further, in the data set on CYP3A, the “Change in exposure to a CYP3A substrate (midazolam)” value was “nor did it change the exposure”.
As to `CNC(=O)c1cccc2cc(Oc3ccnc4cc(OCC5(N)CC5)c(OC)cc34)ccc12` [lucitanib], the “Dose proportionality (post hoc ETA versus dose)” value in data set [2] (5 to 30 mg lucitanib, visual inspection) is listed as “consistent with dose proportionality”. Also, in data set [2] (17 of 403 patients with concomitant fulvestrant), the “Effect of co-administration of fulvestrant on lucitanib pharmacokinetics” value is recorded as “no effect”. The “Residual error (proportional), Estimate (% RSE)” value in data set [2] (NONMEM estimate) was 33.6% (2.30%). In data set [2] (setting [3]), the “CL/F BSV (log-proportional), Estimate (% RSE)” value is recorded as 47.8% (5.69%); the “D1 BSV (log-proportional), Estimate (% RSE)” value is listed as 60.1% (18.6%); the “Vc/F BSV (log-proportional), Estimate (% RSE)” value is given as 58.6% (6.97%); the “Vp/F BSV (log-proportional), Estimate (% RSE)” value is listed as 76.7% (9.10%). In data set [2] (setting [4]), the “CL/F BSV (log-proportional), Bootstrap median (2.5th, 97.5th percentile)” value is 47.5% (42.8%, 53.2%); the “D1 BSV (log-proportional), Bootstrap median (2.5th, 97.5th percentile)” value is reported as 58.7% (41.3%, 75.8%); the “Vc/F BSV (log-proportional), Bootstrap median (2.5th, 97.5th percentile)” value is on record as 58.9% (51.3%, 67.5%); the “Vp/F BSV (log-proportional), Bootstrap median (2.5th, 97.5th percentile)” value is listed as 75.2% (60.0%, 88.8%). For the same molecule, in data set [2] (bootstrap), the “Residual error (proportional), Bootstrap median (2.5th, 97.5th percentile)” value is 33.5% (32.0%, 34.8%). For the same molecule, the “Duration of constant release into depot for capsule, D1, Bootstrap median (2.5th, 97.5th percentile)” value in data set [2] (capsule, nonparametric bootstrap) was 0.812 (0.629, 0.956) h. Moreover, the “Effect of concomitant proton pump inhibitors on lucitanib absorption” value in data set [2] (concomitant PPI) is on record as “no clinically significant effect”. In data set [2] (concomitant proton pump inhibitor, n = 152, not significant), the “Ratio of F with concomitant PPI/without PPI, 95% CI” value is listed as 0.83–1.08. Moreover, in data set [2] (concomitant proton pump inhibitor, not clinically significant), the “Reduction in F with concomitant PPI (estimated effect size)” value is recorded as 6.5%. The “CL/F and Vc/F correlation, Estimate (% RSE)” value in data set [2] (correlation of random effects, NONMEM estimate) is on record as 0.596 (6.30%). In addition, the “CL/F and Vc/F correlation, Bootstrap median (2.5th, 97.5th percentile)” value in data set [2] (correlation of random effects, bootstrap) is given as 0.595 (0.469, 0.721). The “Duration of zero-order release, D1, tablet” value in data set [2] (film-coated tablet, final PopPK model) is on record as 0.243 h. In data set [2] (setting [5]), the “Apparent central volume, Vc/F, Estimate (% RSE)” value is 63.8 (5.08%) L/70 kg; the “Apparent distribution clearance, Q/F, Estimate (% RSE)” value is reported as 6.23 (8.41%) L/h/70 kg; the “Apparent peripheral volume, Vp/F, Estimate (% RSE)” value is reported as 69.1 (6.81%) L/70 kg; the “Effect of formulation on D1 (tablet to capsule ratio), Estimate (% RSE)” value was 0.299 (19.4%). The “First-order absorption rate constant, Ka, Estimate (% RSE)” value in data set [2] (setting [5]) was 4.86 1/h and 4.86 (12.6%) 1/h. Further, the “Apparent clearance, CL/F, Estimate (% RSE)” value in data set [2] (final PopPK model, NONMEM estimate, oral 5-30 mg QD, 403 patients) is recorded as 1.90 (2.75%) L/h/70 kg. Besides, the “Duration of constant (zero-order) release into depot, D1, capsule, Estimate (% RSE)” value in data set [2] (final PopPK model) is 0.814 (22.2%) h. For the same molecule, the “Duration of constant (zero-order) release into depot, D1, capsule, Estimate (% RSE)” value in data set [2] (final PopPK model, listed as Lucitanib) is given as 0.814 h. Also, in data set [2] (human, plasma, oral), the half-life is 8.58 min. In data set [2] (nonparametric bootstrap), the “Apparent central volume, Vc/F, Bootstrap median (2.5th, 97.5th percentile)” value is recorded as 63.4 (57.3, 70.6) L/70 kg; the “Apparent distribution clearance, Q/F, Bootstrap median (2.5th, 97.5th percentile)” value is 6.30 (5.29, 7.72) L/h/70 kg; the “Apparent peripheral volume, Vp/F, Bootstrap median (2.5th, 97.5th percentile)” value is reported as 68.9 (61.0, 79.1) L/70 kg; the “Effect of formulation on D1 (tablet to capsule ratio), Bootstrap median (2.5th, 97.5th percentile)” value is reported as 0.343 (0.178, 0.630). The “First-order absorption rate constant, Ka, Bootstrap median (2.5th, 97.5th percentile)” value in data set [2] (nonparametric bootstrap) is recorded as 4.77 (2.94, 8.21) 1/h. Further, the “Apparent clearance, CL/F, Bootstrap median (2.5th, 97.5th percentile)” value in data set [2] (nonparametric bootstrap, 1000 replicates) is 1.90 (1.80, 2.00) L/h/70 kg. In data set [2] (present dataset), the “Variance in Vc/F explained by body weight” value is on record as 11%. Further, the “D1 values, both immediate-release formulations” value in data set [2] (tablet and capsule) is on record as < 1 h. For the same molecule, the “D1 shorter for tablets versus capsules” value in data set [2] (tablet vs capsule) came out at 70%.
